Tested on: HEK-293T
Test: Multiplex assay against HEK293T
Format: toxicity, cell-based
Conditions: human
Method in brief: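 On a CQ1 microscope at 37°C and 5% CO2, live cells were imaged after compound addition. They had been stained at seeding with Hoechst33342, BioTracker Green Microtubule Cytoskeleton Dye, MitoTracker Red and Annexin V Alexa Fluor 680. CellPathfinder machine-learning gating assigned cells to Hoechst high-intensity objects or normal cells, normal cells to healthy, pyknosed or fragmented nuclei, and pyknosed cells to mitotic or apoptotic. Tubulin, mitochondrial-mass and membrane-permeability phenotypes are per cents of healthy-nucleus cells.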

[1] = 12 h, 1 µM, compound concentration 1 uM, replicate 1
[2] = 12 h, 1 µM, compound concentration 1 uM, replicate 2
[3] = 12 h, 10 µM, compound concentration 10 uM, replicate 1
[4] = 12 h, 10 µM, compound concentration 10 uM, replicate 2
[5] = 24 h, 1 µM, compound concentration 1 uM, replicate 1
[6] = 24 h, 1 µM, compound concentration 1 uM, replicate 2
[7] = 24 h, 10 µM, compound concentration 10 uM, replicate 1
[8] = 24 h, 10 µM, compound concentration 10 uM, replicate 2
[9] = 48 h, 1 µM, compound concentration 1 uM, replicate 1
[10] = 48 h, 1 µM, compound concentration 1 uM, replicate 2
[11] = 48 h, 10 µM, compound concentration 10 uM, replicate 1
[12] = 48 h, 10 µM, compound concentration 10 uM, replicate 2

## O=c1nc2[nH]c3ccccc3nc-2c(=O)[nH]1 [ALLOXAZINE]
[1]
  Population Apoptotic (%): 27%
  Population Fragmented Nuclei (%): 8%
  Population Healthy Nuclei (%): 77%
  Population Hoechst High Intensity Objects (%): 8%
  Population Membrane Permeable-Phenotype (%): 0%
  Population Mitochondria Different-Phenotype (%): 44%
  Population Mitotic Cells (%): 72%
  Population Normal (%): 91%
  Population Pyknosed Nuclei (%): 13%
  Population Tubulin-Different-Phenotype (%): 33%
  Total Cell Count: 377
[2]
  Population Apoptotic (%): 44%
  Population Fragmented Nuclei (%): 4%
  Population Healthy Nuclei (%): 79%
  Population Hoechst High Intensity Objects (%): 7%
  Population Mitochondria Different-Phenotype (%): 66%
  Population Mitotic Cells (%): 55%
  Population Normal (%): 92%
  Population Pyknosed Nuclei (%): 15%
  Population Tubulin-Different-Phenotype (%): 25%
  Total Cell Count: 345
[3]
  Population Apoptotic (%): 40%
  Population Fragmented Nuclei (%): 10%
  Population Healthy Nuclei (%): 71%
  Population Hoechst High Intensity Objects (%): 5%
  Population Membrane Permeable-Phenotype (%): 0%
  Population Mitochondria Different-Phenotype (%): 53%
  Population Mitotic Cells (%): 59%
  Population Normal (%): 94%
  Population Pyknosed Nuclei (%): 18%
  Population Tubulin-Different-Phenotype (%): 31%
  Total Cell Count: 362
[4]
  Population Apoptotic (%): 60%
  Population Fragmented Nuclei (%): 8%
  Population Healthy Nuclei (%): 70%
  Population Hoechst High Intensity Objects (%): 15%
  Population Mitochondria Different-Phenotype (%): 67%
  Population Mitotic Cells (%): 40%
  Population Normal (%): 84%
  Population Pyknosed Nuclei (%): 20%
  Population Tubulin-Different-Phenotype (%): 20%
  Total Cell Count: 323
[5]
  Population Apoptotic (%): 22%
  Population Fragmented Nuclei (%): 10%
  Population Healthy Nuclei (%): 76%
  Population Hoechst High Intensity Objects (%): 4%
  Population Membrane Permeable-Phenotype (%): 0%
  Population Mitochondria Different-Phenotype (%): 24%
  Population Mitotic Cells (%): 77%
  Population Normal (%): 95%
  Population Pyknosed Nuclei (%): 12%
  Population Tubulin-Different-Phenotype (%): 19%
  Total Cell Count: 504
[6]
  Population Apoptotic (%): 33%
  Population Fragmented Nuclei (%): 7%
  Population Healthy Nuclei (%): 83%
  Population Hoechst High Intensity Objects (%): 7%
  Population Mitochondria Different-Phenotype (%): 41%
  Population Mitotic Cells (%): 66%
  Population Normal (%): 92%
  Population Pyknosed Nuclei (%): 8%
  Population Tubulin-Different-Phenotype (%): 12%
  Total Cell Count: 391
[7]
  Population Apoptotic (%): 27%
  Population Fragmented Nuclei (%): 9%
  Population Healthy Nuclei (%): 77%
  Population Hoechst High Intensity Objects (%): 6%
  Population Membrane Permeable-Phenotype (%): 0%
  Population Mitochondria Different-Phenotype (%): 34%
  Population Mitotic Cells (%): 72%
  Population Normal (%): 93%
  Population Pyknosed Nuclei (%): 12%
  Population Tubulin-Different-Phenotype (%): 21%
  Total Cell Count: 491
[8]
  Population Apoptotic (%): 50%
  Population Healthy Nuclei (%): 72%
  Population Hoechst High Intensity Objects (%): 15%
  Population Mitochondria Different-Phenotype (%): 48%
  Population Mitotic Cells (%): 50%
  Population Normal (%): 84%
  Population Pyknosed Nuclei (%): 17%
  Population Tubulin-Different-Phenotype (%): 16%
  Total Cell Count: 371
[9]
  Population Apoptotic (%): 32%
  Population Fragmented Nuclei (%): 14%
  Population Healthy Nuclei (%): 77%
  Population Hoechst High Intensity Objects (%): 3%
  Population Membrane Permeable-Phenotype (%): 1%
  Population Mitochondria Different-Phenotype (%): 18%
  Population Mitotic Cells (%): 67%
  Population Normal (%): 96%
  Population Pyknosed Nuclei (%): 8%
  Population Tubulin-Different-Phenotype (%): 13%
  Total Cell Count: 773
[10]
  Population Apoptotic (%): 27%
  Population Fragmented Nuclei (%): 11%
  Population Healthy Nuclei (%): 82%
  Population Hoechst High Intensity Objects (%): 4%
  Population Membrane Permeable-Phenotype (%): 0%
  Population Mitochondria Different-Phenotype (%): 26%
  Population Mitotic Cells (%): 72%
  Population Normal (%): 95%
  Population Pyknosed Nuclei (%): 6%
  Population Tubulin-Different-Phenotype (%): 12%
  Total Cell Count: 636
[11]
  Population Apoptotic (%): 29%
  Population Fragmented Nuclei (%): 15%
  Population Healthy Nuclei (%): 76%
  Population Hoechst High Intensity Objects (%): 3%
  Population Membrane Permeable-Phenotype (%): 0%
  Population Mitochondria Different-Phenotype (%): 17%
  Population Mitotic Cells (%): 70%
  Population Normal (%): 96%
  Population Pyknosed Nuclei (%): 7%
  Population Tubulin-Different-Phenotype (%): 11%
  Total Cell Count: 700
[12]
  Population Apoptotic (%): 48%
  Population Fragmented Nuclei (%): 14%
  Population Healthy Nuclei (%): 78%
  Population Hoechst High Intensity Objects (%): 4%
  Population Mitochondria Different-Phenotype (%): 28%
  Population Mitotic Cells (%): 51%
  Population Normal (%): 95%
  Population Pyknosed Nuclei (%): 6%
  Population Tubulin-Different-Phenotype (%): 14%
  Total Cell Count: 531
